Results on 16 compounds are retold here after PubChem BioAssay.

The source made the active and inactive calls.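 The calls were made as follows, unless noted: active = GFP response above 150% of the DMSO level; inconclusive = fewer than 70 events counted for a yeast strain; inactive = the rest.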

Assay [1] is described as follows: RPL19A-GFP modulators, yeast TOR pathway, confirmation, cell-based, S. cerevisiae, flow cytometry, cherry picks, mother/daughter gates (AID 2270;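 active = GFP response below 50% of the DMSO control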). As to conditions: S. cerevisiae RPL19A-GFP strain, 3 h, at 10 µM, stronger effect = lower value, 100 = same GFP as DMSO wells.
Assay [2] can be described thus: LAP4-GFP expression modulators in yeast, confirmation, cell-based, cherry picks, flow cytometry, mother/daughter gates (AID 2271;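 active = GFP response above 150% of the DMSO control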;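 also: ratio of sample to DMSO plate mean so 100% equals DMSO level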). The settings on record: S. cerevisiae LAP4-GFP strain, 3 h, at 10 µM, stronger effect = higher value, 100 means same as DMSO control. A digest of the protocol: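 System: Alexa 633-stained baker's yeast GFP-fusion strain / Medium: synthetic complete (SC) yeast growth medium / Doses: compound at 10 µM, single point / Times: 3 h treatment at 30 °C with rotation / Detection: HT flow cytometry, GFP fluorescence channel / Benchmarks: DMSO-only negative wells, rapamycin 400 ng/mL positive wells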
Background: In flow cytometry, cells or beads pass a laser one at a time.

Assay [3] can be described thus: modulators of MEP2-GFP levels in yeast, confirmation, S. cerevisiae, flow cytometry GFP, cherry picks (AID 2272;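 active = GFP response above 150% of the DMSO control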;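 also: ratio of well signal to plate DMSO mean so 100% equals DMSO level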). The settings on record: S. cerevisiae MEP2-GFP strain, 3 h, at 10 µM, stronger effect = higher value.
The nature of assay [4]: AGP1-GFP expression modulators, hit retest, confirmation, cell-based, flow cytometry, S. cerevisiae, cherry picks (AID 2273).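 Also: median GFP channel fluorescence over the whole cell population gate.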 As to conditions: S. cerevisiae AGP1-GFP strain, 3 h, at 10 µM.
A short description of assay [5]: modulators of CIT2-GFP expression in yeast, confirmation, S. cerevisiae, GFP fusion, cherry picks, mother/daughter gates (AID 2274). As to conditions: S. cerevisiae CIT2-GFP strain, flow cytometry, 3 h, at 10 µM, stronger effect = higher value.
Where [6] appears, read: measured here: daughter cell gate.
Setting [7] is: measured here: mother cell gate.
Where [8] appears, read: measured here: daughter cell gate response.
Where [9] appears, read: measured here: mother cell gate response.

In the case of `Oc1ccc(-c2nc3ccccn3c2NCc2ccco2)cc1`, the GFP response vs DMSO was 96.8% (inactive) in assay [1], 98.4% in assay [1] (setting [6]), 97.1% in assay [1] (setting [7]) and 102% (inactive) in assay [3]. Moreover, the GFP response relative to DMSO in assay [2] is 101% (inactive); in assay [2] (setting [8]), 99.2%; in assay [2] (setting [9]), 99.3%. The GFP response, % of DMSO in assay [4] is 96.2% (inactive); in assay [5], 103% (inactive); in assay [5] (setting [6]), 105%; in assay [5] (setting [7]) it was 101%.

Regarding `O=C(/C=C/c1ccccn1)c1cc(Br)ccc1O`, the GFP response vs DMSO in assay [1] was 81.7% (inactive); in assay [1] (setting [6]), 93.3%; in assay [1] (setting [7]), 72.8%; in assay [3], 109% (inactive). The GFP response relative to DMSO in assay [2] is 218% (active); in assay [2] (setting [8]), 177%; in assay [2] (setting [9]) it was 210%. The GFP response, % of DMSO is 102% (inactive) in assay [4], 86.1% (inactive) in assay [5], 94.8% in assay [5] (setting [6]) and 77.3% in assay [5] (setting [7]).

For `COc1ccccc1NC(=O)Cn1nnc(-c2ccccc2NC(=O)c2ccco2)n1`, the GFP response vs DMSO in assay [1] is 95.9% (inactive); in assay [1] (setting [6]), 96.1%; in assay [1] (setting [7]) it was 96.6%; in assay [3] it was 100% (inactive). Further, the figures for the GFP response relative to DMSO in assay [2], in assay [2] (setting [8]) and in assay [2] (setting [9]) were 85.4% (inactive), 87.9% and 89%, respectively. Besides, the GFP response, % of DMSO was 95.4% (inactive) in assay [4], 99.1% (inactive) in assay [5], 98.1% in assay [5] (setting [6]) and 99.8% in assay [5] (setting [7]).

For `COC(=O)Cn1cc(/C=C/c2cc[n+](C)cc2)c2ccccc21`, the GFP response vs DMSO is 99.3% (inactive) in assay [1], 99.3% in assay [1] (setting [6]), 98.2% in assay [1] (setting [7]) and 112% (inactive) in assay [3]. Moreover, the values for the GFP response relative to DMSO in assay [2], in assay [2] (setting [8]) and in assay [2] (setting [9]) were 97.7% (inactive), 99% and 98.4%, respectively. Besides, the GFP response, % of DMSO is 104% (inactive) in assay [4], 104% (inactive) in assay [5], 105% in assay [5] (setting [6]) and 104% in assay [5] (setting [7]).

In the case of `CC(C)c1nc2ccccn2c1NC1CCCCC1`, the GFP response vs DMSO in assay [1] is 101% (inactive); in assay [1] (setting [6]), 98.4%; in assay [1] (setting [7]), 98%; in assay [3], 100% (inactive). Also, the results for the GFP response relative to DMSO in assay [2], in assay [2] (setting [8]) and in assay [2] (setting [9]) were 97.9% (inactive), 99.2% and 98.3%, respectively. For the same compound, the GFP response, % of DMSO in assay [4] is 102% (inactive); in assay [5], 101% (inactive); in assay [5] (setting [6]) it was 103%; in assay [5] (setting [7]), 101%.

In the case of `CCN1/C(=C/c2ccc3cc(C)ccc3[n+]2CC)Sc2ccc3sccc3c21`, the GFP response vs DMSO in assay [1] is 96.7% (inactive); in assay [1] (setting [6]), 74.3%; in assay [1] (setting [7]), 92.3%; in assay [3] it was 244% (active). Besides, the GFP response relative to DMSO was 316% (active) in assay [2], 155% in assay [2] (setting [8]) and 287% in assay [2] (setting [9]). Also, the GFP response, % of DMSO in assay [4] is 118% (inactive); in assay [5], 132% (inactive); in assay [5] (setting [6]), 110%; in assay [5] (setting [7]), 133%.

As for `O=C(CCc1ccccc1)NNC(=S)NC(=O)c1ccccc1`, the GFP response vs DMSO in assay [1] is 106% (inactive); in assay [1] (setting [6]) it was 106%; in assay [1] (setting [7]) it was 107%; in assay [3], 116% (inactive). Moreover, the GFP response relative to DMSO in assay [2] is 186% (active); in assay [2] (setting [8]) it was 180%; in assay [2] (setting [9]), 185%. Also, the GFP response, % of DMSO in assay [4] was 100% (inactive); in assay [5], 106% (inactive); in assay [5] (setting [6]), 113%; in assay [5] (setting [7]), 100%.

`O=C(/C=C/c1ccc(-c2ccccc2[N+](=O)[O-])o1)c1ccc(Br)cc1`: the GFP response vs DMSO in assay [1] is 96.4% (inactive); in assay [1] (setting [6]), 97.6%; in assay [1] (setting [7]), 96.7%; in assay [3] it was 105% (inactive). Further, the figures for the GFP response relative to DMSO in assay [2], in assay [2] (setting [8]) and in assay [2] (setting [9]) were 121% (inactive), 118% and 126%, respectively. Besides, the GFP response, % of DMSO in assay [4] was 94.1% (inactive); in assay [5], 101% (inactive); in assay [5] (setting [6]), 105%; in assay [5] (setting [7]), 99.7%.

Consider `Cc1ccc(C)c(Cn2ncc3ccccc32)c1`, for which the GFP response vs DMSO is 95.8% (inactive) in assay [1], 98.1% in assay [1] (setting [6]), 95.4% in assay [1] (setting [7]) and 106% (inactive) in assay [3]. Besides, the GFP response relative to DMSO in assay [2] was 100% (inactive); in assay [2] (setting [8]) it was 97.5%; in assay [2] (setting [9]), 104%. The GFP response, % of DMSO in assay [4] is 90.7% (inactive); in assay [5], 94.4% (inactive); in assay [5] (setting [6]) it was 95.8%; in assay [5] (setting [7]), 92.6%.

As to `O=[N+]([O-])c1cc(S(=O)(=O)C(F)(F)F)ccc1Sc1nc2ccccc2s1`, the GFP response vs DMSO in assay [1] is 95.6% (inactive); in assay [1] (setting [6]), 95.1%; in assay [1] (setting [7]), 93.1%; in assay [3] it was 102% (inactive). The GFP response relative to DMSO is 184% (active) in assay [2], 162% in assay [2] (setting [8]) and 192% in assay [2] (setting [9]). The GFP response, % of DMSO was 88.1% (inactive) in assay [4], 107% (inactive) in assay [5], 105% in assay [5] (setting [6]) and 99.7% in assay [5] (setting [7]).

As to `CCOc1ccc2ccccc2c1C(=O)N1CCN(c2ccccc2)CC1`, the GFP response vs DMSO in assay [1] was 97.8% (inactive); in assay [1] (setting [6]) it was 98.4%; in assay [1] (setting [7]), 96.3%; in assay [3] it was 99.3% (inactive). Also, the GFP response relative to DMSO in assay [2] was 105% (inactive); in assay [2] (setting [8]) it was 105%; in assay [2] (setting [9]), 105%. Further, the GFP response, % of DMSO was 98.4% (inactive) in assay [4], 93.1% (inactive) in assay [5], 94% in assay [5] (setting [6]) and 93.8% in assay [5] (setting [7]).

For the compound `Cc1cc(C)c2sc(NC(=O)C3=COCCO3)nc2c1`, the GFP response vs DMSO in assay [1] was 95.8% (inactive); in assay [1] (setting [6]) it was 95.5%; in assay [1] (setting [7]) it was 97.9%; in assay [3] it was 99.5% (inactive). Further, the GFP response relative to DMSO in assay [2] was 94.2% (inactive); in assay [2] (setting [8]) it was 95%; in assay [2] (setting [9]), 96.5%. Moreover, the GFP response, % of DMSO in assay [4] is 92.5% (inactive); in assay [5], 102% (inactive); in assay [5] (setting [6]), 104%; in assay [5] (setting [7]), 101%.

Take `O=C1C(=O)c2ccc(-c3ccccc3)cc2-c2ccccc21`: the GFP response vs DMSO in assay [1] was 102% (inactive); in assay [1] (setting [6]), 104%; in assay [1] (setting [7]) it was 102%; in assay [3], 115% (inactive). The figures for the GFP response relative to DMSO in assay [2], in assay [2] (setting [8]) and in assay [2] (setting [9]) were 117% (inactive), 110% and 124%, respectively. For the same compound, the GFP response, % of DMSO is 90.4% (inactive) in assay [4], 107% (inactive) in assay [5], 106% in assay [5] (setting [6]) and 102% in assay [5] (setting [7]).

For `Cc1nnc(NC(=O)c2nc(S(=O)(=O)Cc3ccccc3)ncc2Cl)s1`, the GFP response vs DMSO was 95.1% (inactive) in assay [1], 96.7% in assay [1] (setting [6]), 93.7% in assay [1] (setting [7]) and 99.3% (inactive) in assay [3]. Also, the values for the GFP response relative to DMSO in assay [2], in assay [2] (setting [8]) and in assay [2] (setting [9]) were 96.5% (inactive), 99% and 98.4%, respectively. In addition, the GFP response, % of DMSO in assay [4] is 103% (inactive); in assay [5] it was 104% (inactive); in assay [5] (setting [6]), 103%; in assay [5] (setting [7]) it was 104%.

As for `COc1ccc(C(=O)Oc2ccc(/C=N/NC(=O)c3ccccc3OC)cc2[N+](=O)[O-])cc1`, the GFP response vs DMSO in assay [1] was 102% (inactive); in assay [1] (setting [6]), 103%; in assay [1] (setting [7]) it was 101%; in assay [3], 104% (inactive). For the same compound, the GFP response relative to DMSO was 87.2% (inactive) in assay [2], 87.8% in assay [2] (setting [8]) and 86.7% in assay [2] (setting [9]). In addition, the GFP response, % of DMSO in assay [4] is 101% (inactive); in assay [5], 104% (inactive); in assay [5] (setting [6]) it was 104%; in assay [5] (setting [7]) it was 100%.

In the case of `Cc1ccc2c(nc3s/c(=C\c4ccc(-c5ccccc5C(=O)O)o4)c(=O)n32)c1C`, the GFP response vs DMSO is 119% (inactive) in assay [1], 117% in assay [1] (setting [6]), 117% in assay [1] (setting [7]) and 346% (active) in assay [3]. The GFP response relative to DMSO was 243% (active) in assay [2], 218% in assay [2] (setting [8]) and 259% in assay [2] (setting [9]). Further, the GFP response, % of DMSO in assay [4] is 119% (inactive); in assay [5], 157% (active); in assay [5] (setting [6]), 158%; in assay [5] (setting [7]) it was 154%.
